Consider four compounds from ChEMBL document CHEMBL1124765, “Synthesis and biological properties of novel phosphotriesters: a new approach to the introduction of biologically active nucleotides into cells” (J Med Chem, 1990).

Data set [1] can be described thus: pKa value was determined. Format: physicochemical.
Data set [2] is filed under the species Mus musculus. As to the kind of experiment: Mean time survival (MTS) of the mice at the end of 28 or 49 days. In kind it is functional. In short, it runs like this: (§1)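 Inocula were TK⁻ HSV-1 at 10⁶ CCID50/0.05 mL or HSV-1 KOS at 10^4.7 PFU/0.05 mL. Test formulations in DMSO were applied topically four times daily for 5 days, starting at infection. Skin lesions, hind-leg paralysis and death were recorded daily for 28 (KOS) or 49 (TK⁻) days, with five mice per group.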

The subject of data set [3] is Mus musculus. As to the kind of experiment: Topical treatment of intracutaneous TK- herpes simplex virus type 1 of strain VMW 1837 infection of Nu/nu mice for mean day of appearance of skin lesions and/or paralysis of the hind legs at 0.3% concentration (v/v in DMSO). Format: functional. In short, it runs like this: as §1
The test system of data set [4] is Mus musculus. As to the kind of experiment: Topical treatment of intracutaneous TK- herpes simplex virus type 1 of strain VMW 1837 infection of Nu/nu mice for mean day of appearance of skin lesions and/or paralysis of the hind legs at 1% concentration (v/v in DMSO). Format: functional. In short, it runs like this: as §1
Data set [5] relates to Mus musculus. As to the kind of experiment: Topical treatment of intracutaneous TK- herpes simplex virus type 1 of strain VMW 1837 infection of Nu/nu mice for mean day of appearance of skin lesions and/or paralysis of the hind legs at 3% concentration (v/v in DMSO). Format: functional. An outline of the steps:
as §1

For another data set, the species on record is Oryctolagus cuniculus. As to the kind of experiment: Evaluated for the minimum cytotoxic concentration (MCC) upon preincubation of rabbit kidney cells in medium containing 10% fetal calf serum at 37 degree Celsius for 24 hr. In kind it is functional. In short, it runs like this:
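Primary rabbit kidney cell cultures were exposed to compounds, some preincubated 24 h at 37 °C in medium with 10% fetal calf serum. The minimum cytotoxic concentration was the level causing a microscopically detectable change in normal cell morphology.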

Data set [6] concerns Human alphaherpesvirus 1. As to the kind of experiment: Evaluated for the minimum inhibitory concentration (MIC) in primary rabbit kidney (PRK) by 50% against TK- herpes simplex virus type 1 (TK- HSV-1) with strain VMW 1837. Format: functional. An outline of the steps: (§2)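 Confluent primary rabbit kidney cell monolayers were infected with 100 CCID50 of virus. After 1 h adsorption, residual virus was removed and cells were incubated with serial compound concentrations. Cytopathogenicity was scored once it reached completion in untreated infected controls. The endpoint was the concentration reducing virus-induced cytopathogenicity by 50%.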

In data set [7] the test system is Human alphaherpesvirus 1. As to the kind of experiment: (§3) Evaluated for the minimum inhibitory concentration (MIC) in primary rabbit kidney (PRK), by 50% upon preincubation in medium containing 10% fetal calf serum at 37 degree Celsius for 24 hr against TK- herpes simplex virus type 1 (TK- HSV-1) with s. Format: functional. In short, it runs like this: (§4)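 Compounds were preincubated in medium with 10% fetal calf serum for 24 h at 37 °C before addition to the cells. Confluent primary rabbit kidney monolayers were infected with 100 CCID50 of virus and adsorbed for 1 h. Residual virus was removed and cells were incubated with varying compound concentrations. The endpoint was 50% reduction of cytopathogenicity, read when infected controls reached full CPE.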

Data set [8] relates to Human alphaherpesvirus 1. As to the kind of experiment: Evaluated for the minimum inhibitory concentration (MIC) in primary rabbit kidney (PRK), by 50% against TK- herpes simplex virus type 1 (TK- HSV-1) with strain B2006. Format: functional. In short, it runs like this: as §2
The test system of data set [9] is Human alphaherpesvirus 1. Described as §3. Format: functional. An outline of the steps:
as §4
The source holds these as a separate data set.

Data set [10] deals with Vaccinia virus. As to the kind of experiment: Evaluated for the minimum inhibitory concentration (MIC) in primary rabbit kidney (PRK), by 50% upon preincubation in medium containing 10% fetal calf serum at 37 degree Celsius for 24 hr against Vaccinia virus. In kind it is functional. The following applies: Orthopoxvirus vaccinia. In short, it runs like this:
as §4

Data set [11] deals with Vesicular stomatitis virus. As to the kind of experiment: Evaluated for the minimum inhibitory concentration (MIC) in primary rabbit kidney (PRK) by 50% against Vesicular stomatitis virus. Format: functional. An outline of the steps:
as §2

The subject of data set [12] is Human alphaherpesvirus 1. As to the kind of experiment: Evaluated for the minimum inhibitory concentration (MIC) in primary rabbit kidney (PRK) by 50% upon preincubation in medium containing 10% fetal calf serum at 37 degree Celsius for 24 hr against herpes simplex virus type-1 (HSV-1) with strain F. Format: functional. An outline of the steps:
as §4

Data set [13] deals with Human alphaherpesvirus 1. As to the kind of experiment: Evaluated for the minimum inhibitory concentration (MIC) in primary rabbit kidney (PRK) by 50% upon preincubation in medium containing 10% fetal calf serum at 37 degree Celsius for 24 hr against herpes simplex virus type-1 (HSV-1) with strain KOS. In kind it is functional. An outline of the steps: as §4
For data set [14], the system named is Human alphaherpesvirus 1. As to the kind of experiment: Evaluated for the minimum inhibitory concentration (MIC) in primary rabbit kidney (PRK), by 50% upon preincubation in medium containing 10% fetal calf serum at 37 degree Centigrade for 24 hr against herpes simplex virus type-1 (HSV-1) with strain Mc. In kind it is functional. In short, it runs like this: as §4

Data set [15] deals with Vaccinia virus. As to the kind of experiment: Evaluated for the minimum inhibitory concentration (MIC) in primary rabbit kidney (PRK) by 50% against Vaccinia virus. Format: functional. The following applies: Orthopoxvirus vaccinia. In short, it runs like this: as §2
Data set [16] concerns Human alphaherpesvirus 2. As to the kind of experiment: Evaluated for the minimum inhibitory concentration (MIC) in primary rabbit kidney (PRK), by 50% upon pre-incubation in medium containing 10% fetal calf serum at 37 degree Centigrade for 24 hr against herpes simplex virus type-2 (HSV-2) with strains 1. Format: functional. An outline of the steps:
as §4

The test system of data set [17] is Human alphaherpesvirus 2. As to the kind of experiment: Evaluated for the minimum inhibitory concentration (MIC) in primary rabbit kidney (PRK), by 50% upon preincubation in medium containing 10% fetal calf serum at 37 degree Celsius for 24 hr against herpes simplex virus type-2 (HSV-2) with strains G. Format: functional. An outline of the steps:
as §4

For data set [18], the system named is Human alphaherpesvirus 2. As to the kind of experiment: Evaluated for the minimum inhibitory concentration (MIC) in primary rabbit kidney (PRK), by 50% upon pre-incubation in medium containing 10% fetal calf serum at 37 degree Centigrade for 24 hr against herpes simplex virus type-2 (HSV-2) with strains L. In kind it is functional. In short, it runs like this:
as §4

The subject of data set [19] is Human alphaherpesvirus 1. As to the kind of experiment: Evaluated for the minimum inhibitory concentration (MIC) in primary rabbit kidney (PRK) by 50% against herpes simplex virus type-1 (HSV-1) with strains KOS. Format: functional. In short, it runs like this: (§5)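 Confluent primary rabbit kidney cell cultures infected with 100 CCID50 virus; after 1 h adsorption residual virus removed and cells incubated with varying compound concentrations. Cytopathogenicity scored when complete in infected untreated controls; MIC = concentration reducing virus-induced cytopathogenicity by 50%. Compounds tested as such or after preincubation in medium with 10% fetal calf serum, 24 h, 37 °C.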

Data set [20] deals with Human alphaherpesvirus 1. As to the kind of experiment: Evaluated for the minimum inhibitory concentration (MIC) in primary rabbit kidney (PRK) by 50% against herpes simplex virus type-1 (HSV-1) with strains McIntyre. In kind it is functional. An outline of the steps:
as §5

For data set [21], the system named is Human alphaherpesvirus 2. As to the kind of experiment: Evaluated for the minimum inhibitory concentration (MIC) in primary rabbit kidney (PRK) by 50% against herpes simplex virus type-2 (HSV-2) with strains 196. Format: functional. An outline of the steps:
as §5

Data set [22] deals with Human alphaherpesvirus 2. As to the kind of experiment: Evaluated for the minimum inhibitory concentration (MIC) in primary rabbit kidney (PRK) by 50% against herpes simplex virus type-2 (HSV-2) with strains Lyons. Format: functional. In short, it runs like this: as §5
Data set [23] concerns Vesicular stomatitis virus. As to the kind of experiment: Evaluated for the minimum inhibitory concentration (MIC) in primary rabbit kidney (PRK), by 50% upon preincubation in medium containing 10% fetal calf serum at 37 degree Celsius for 24 hr against vesicular stomatitis virus. In kind it is functional. In short, it runs like this: as §4
For data set [24], the system named is Human alphaherpesvirus 1. As to the kind of experiment: Evaluated for the minimum inhibitory concentration (MIC) in primary rabbit kidney (PRK) by 50% against herpes simplex virus type-1 (HSV-1) with strains F. In kind it is functional. An outline of the steps: as §5

Converted amounts (≈) assume the structure as drawn. “And” between values parts separate entries of the source, which are not always exact repeats. Equal entries are not always repeated. A value given as a limit tells only on which side of the number the result lay.

For orientation: pKa means the pH at which an ionisable group is half protonated. Lower therefore signals a group that gives up its proton readily. In the case of `CC(=O)O[C@H]1C[C@H](n2cc(C)c(=O)[nH]c2=O)O[C@@H]1COP(=O)(OC[C@H]1O[C@@H](n2cc(C)c(=O)[nH]c2=O)C[C@@H]1OC(C)=O)Oc1ccc([N+](=O)[O-])cc1`, in [1], the pKa was found to be 7.16.
For the compound `CC(=O)O[C@H]1C[C@H](n2cc(C)c(=O)[nH]c2=O)O[C@@H]1COP(=O)(OC[C@H]1O[C@@H](n2cc(C)c(=O)[nH]c2=O)C[C@@H]1OC(C)=O)Oc1ccc(S(C)(=O)=O)cc1`, in data set [1], the pKa was 7.83.
On to `CS(=O)(=O)c1ccc(OP(=O)(OCCOCn2cnc3c(O)nc(N)nc32)OCCOCn2cnc3c(O)nc(N)nc32)cc1`, for which the MTS in the data set filed under Mus musculus [2] is 40.2 days and 40.6 days and 33.4 days. Moreover, the “Mean day appearance of lesions” value with Mus musculus [3] is recorded as 17.6; in the data set with Mus musculus [4], 23.6; in the data set with Mus musculus [5], 29.7. Moreover, the MCC is 400 µg/mL in the data set listed under Oryctolagus cuniculus and 400 µg/mL in the data set listed under Oryctolagus cuniculus (Oryctolagus cuniculus, kidney, read-out: MCC). Further, the MIC against Human alphaherpesvirus 1 [6] was 70 µg/mL (≈ 105 µM); with Human alphaherpesvirus 1 [7], 40 µg/mL (≈ 60 µM); in the data set on Human alphaherpesvirus 1 [8], 150 µg/mL (≈ 225 µM); with Human alphaherpesvirus 1 [9] it was 150 µg/mL (≈ 225 µM); against Vaccinia virus [10], over 200 µg/mL; in data set [11], over 200 µg/mL. The MIC against Human alphaherpesvirus 1 [12] was 0.4 µg/mL (≈ 0.6 µM); in the data set with Human alphaherpesvirus 1 [13] it was 0.4 µg/mL (≈ 0.6 µM); with Human alphaherpesvirus 1 [14] it was 0.7 µg/mL (≈ 1.05 µM); in the data set with Vaccinia virus [15], over 200 µg/mL; with Human alphaherpesvirus 2 [16] it was 0.3 µg/mL (≈ 0.45 µM); in the data set on Human alphaherpesvirus 2 [17], 0.2 µg/mL (≈ 0.3 µM). The MIC in the data set on Human alphaherpesvirus 2 [18] is 0.4 µg/mL (≈ 0.6 µM); with Human alphaherpesvirus 1 [19], 0.7 µg/mL (≈ 1.05 µM); with Human alphaherpesvirus 1 [20], 1 µg/mL (≈ 1.5 µM); in the data set with Human alphaherpesvirus 2 [21], 0.4 µg/mL (≈ 0.6 µM); in the data set with Human alphaherpesvirus 2 [22] it was 0.4 µg/mL (≈ 0.6 µM); in data set [23] it was over 200 µg/mL. Further, the MIC with Human alphaherpesvirus 1 [24] was determined as 0.7 µg/mL (≈ 1.05 µM).
In data set [1], `CC(=O)O[C@H]1C[C@H](n2cc(C)c(=O)[nH]c2=O)O[C@@H]1COP(=O)(OC[C@H]1O[C@@H](n2cc(C)c(=O)[nH]c2=O)C[C@@H]1OC(C)=O)Oc1ccccc1Cl` registered a pKa of 8.48.
